Experimental data published in ChEMBL document CHEMBL1125585, “(Methoxyalkyl)thiazoles: a new series of potent, selective, and orally active 5-lipoxygenase inhibitors displaying high enantioselectivity” (J Med Chem, 1991).

Experiments:
[1] = target: T1, Polyunsaturated fatty acid 5-lipoxygenase (Homo sapiens, UniProt P09917); assay: Inhibition of 5-lipoxygenase in human whole blood.; assay type: tissue-based
T1 sequence (P09917 whole entry): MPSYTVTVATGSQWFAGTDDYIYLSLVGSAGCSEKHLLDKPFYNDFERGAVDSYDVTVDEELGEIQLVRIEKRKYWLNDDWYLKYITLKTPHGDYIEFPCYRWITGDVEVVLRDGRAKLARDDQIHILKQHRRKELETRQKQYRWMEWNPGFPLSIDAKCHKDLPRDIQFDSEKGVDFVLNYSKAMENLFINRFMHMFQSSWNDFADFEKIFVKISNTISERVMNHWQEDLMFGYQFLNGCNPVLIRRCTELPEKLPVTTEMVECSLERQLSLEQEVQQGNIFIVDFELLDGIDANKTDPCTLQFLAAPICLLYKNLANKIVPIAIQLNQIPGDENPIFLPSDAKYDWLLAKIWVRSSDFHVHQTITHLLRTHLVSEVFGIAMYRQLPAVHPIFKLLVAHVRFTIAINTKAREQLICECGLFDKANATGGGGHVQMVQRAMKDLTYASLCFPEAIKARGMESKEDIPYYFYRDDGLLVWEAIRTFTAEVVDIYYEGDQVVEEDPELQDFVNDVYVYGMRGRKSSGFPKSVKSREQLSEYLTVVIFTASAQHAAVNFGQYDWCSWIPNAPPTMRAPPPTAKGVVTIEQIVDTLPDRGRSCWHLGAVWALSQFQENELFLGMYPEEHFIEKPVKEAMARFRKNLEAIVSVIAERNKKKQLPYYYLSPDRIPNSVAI
Outline: (§1)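 Eicosanoid (LTB4, PGE2, TXB2) generation measured in vitro in heparinised rat or human whole blood; IC50s given ± SE with the number of determinations.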

[2] = target: T2, Polyunsaturated fatty acid 5-lipoxygenase (Mus musculus, UniProt P48999); assay: Inhibition of 5-lipoxygenase in mouse macrophages.
T2 sequence (P48999 whole entry): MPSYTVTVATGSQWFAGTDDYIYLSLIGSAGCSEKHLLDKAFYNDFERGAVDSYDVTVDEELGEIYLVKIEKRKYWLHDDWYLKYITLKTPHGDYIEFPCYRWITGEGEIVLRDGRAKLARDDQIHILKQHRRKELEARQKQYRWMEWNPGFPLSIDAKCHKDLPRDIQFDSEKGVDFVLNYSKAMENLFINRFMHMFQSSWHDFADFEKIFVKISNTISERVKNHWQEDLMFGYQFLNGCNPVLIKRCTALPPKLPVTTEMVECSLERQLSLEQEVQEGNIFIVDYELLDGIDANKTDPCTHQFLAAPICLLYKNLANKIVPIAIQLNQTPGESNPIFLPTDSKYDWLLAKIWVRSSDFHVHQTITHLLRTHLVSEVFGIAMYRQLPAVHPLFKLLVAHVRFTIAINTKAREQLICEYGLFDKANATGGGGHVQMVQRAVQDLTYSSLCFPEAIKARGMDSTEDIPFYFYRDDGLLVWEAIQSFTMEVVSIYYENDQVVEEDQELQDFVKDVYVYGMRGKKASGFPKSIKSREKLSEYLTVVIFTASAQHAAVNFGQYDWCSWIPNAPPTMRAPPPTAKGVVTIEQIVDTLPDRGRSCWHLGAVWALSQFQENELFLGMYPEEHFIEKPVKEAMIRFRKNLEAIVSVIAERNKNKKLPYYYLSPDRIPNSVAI
Outline: (§2)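 LTC4 and PGE2 synthesis measured in plasma-free cultures of murine peritoneal macrophages.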

[3] = target: T3, Polyunsaturated fatty acid 5-lipoxygenase (Rattus norvegicus, UniProt P12527); assay: Compound was tested for the inhibition of 5-lipoxygenase (5-Lpo) in rat whole blood.; assay type: tissue-based; outline: as §1
T3 sequence (P12527 whole entry): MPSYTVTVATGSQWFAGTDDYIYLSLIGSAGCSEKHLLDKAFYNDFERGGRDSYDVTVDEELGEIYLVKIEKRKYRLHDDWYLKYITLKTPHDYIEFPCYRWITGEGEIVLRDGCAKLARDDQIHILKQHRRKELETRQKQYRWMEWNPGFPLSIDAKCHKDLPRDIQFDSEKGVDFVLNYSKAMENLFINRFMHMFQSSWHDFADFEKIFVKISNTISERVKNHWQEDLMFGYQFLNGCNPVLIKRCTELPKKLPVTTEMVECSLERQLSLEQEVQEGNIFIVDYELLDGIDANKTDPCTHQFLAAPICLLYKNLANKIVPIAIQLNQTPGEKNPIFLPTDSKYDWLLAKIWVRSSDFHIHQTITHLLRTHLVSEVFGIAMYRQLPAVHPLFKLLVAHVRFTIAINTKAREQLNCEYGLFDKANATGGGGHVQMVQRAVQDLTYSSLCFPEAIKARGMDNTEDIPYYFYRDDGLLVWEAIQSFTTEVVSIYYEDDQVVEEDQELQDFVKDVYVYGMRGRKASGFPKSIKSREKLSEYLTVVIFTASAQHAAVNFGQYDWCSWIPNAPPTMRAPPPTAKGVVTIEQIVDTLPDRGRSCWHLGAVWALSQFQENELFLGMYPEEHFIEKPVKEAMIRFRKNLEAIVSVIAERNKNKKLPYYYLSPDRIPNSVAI

[4] = target: T3, Polyunsaturated fatty acid 5-lipoxygenase; assay: Compound was tested for the inhibition of 5-lipoxygenase (5-LPO) in rat basophilic leukemia (RBL) cells.; assay type: cell-based, RBL-1
Outline: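 Cell-free 5-LPO activity was measured spectrophotometrically. The enzyme source was the high-speed supernatant of rat basophilic leukemia (RBL) cells.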

[5] = species on record: Mus musculus; assay: In vitro inhibition of PGE-2 synthesis in plasma free mouse macrophages.; assay type: functional; outline: as §2
[6] = test system: Rattus norvegicus; assay: Compound was evaluated ex vivo for inhibition of LTB4 synthesis in rat on oral administration.; assay type: functional
Outline: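 Rats dosed orally at 1 mL/kg with a suspension made by mixing 300 µL of compound in DMSO into 15 mL of 0.5% hydroxypropyl methyl cellulose with 0.1% polysorbate 80. Controls got the same volume of vehicle. After 1 h the animals were killed and bled, and LTB4 and TXB2 synthesis was measured in the blood ex vivo, n = 5 per point.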

[7] = species on record: Rattus norvegicus; assay: In vitro inhibition of TXB2 synthesis against rat whole blood.
[8] = species on record: Rattus norvegicus; assay: In vitro inhibition of LTB4 synthesis in rat whole blood.; assay type: functional; outline: as §1
[9] = species on record: Mus musculus; assay: In vitro inhibition of LTC4 synthesis in plasma free mouse macrophages.; assay type: functional; outline: as §2
[10] = species on record: Homo sapiens; assay: In vitro inhibition of TXB2 synthesis in human whole blood.; assay type: functional; outline: as §1
[11] = species on record: Homo sapiens; assay: In vitro inhibition of LTB4 synthesis in human whole blood.; assay type: functional; outline: as §1
[12] = species on record: Rattus norvegicus; assay: In vitro inhibition of PGE-2 synthesis against rat whole blood.; assay type: functional; details: in the assay text read “TXB2” for “PGE-2”; outline: as §1

IC50 [1] [µM] | IC50 [2] [µM] | Compound | also measured
0.6 | – | CCC(OC)(c1cccc(OCc2ccc3ccccc3c2)c1)c1cscn1 (configuration not stated) | –
> 40 | – | COC1(c2nccs2)CCc2c(OCc3ccc4ccccc4c3)cccc21 (configuration not stated) | –
8.8 | 0.08 | CCCC(O)(c1cccc(OCc2ccc3ccccc3c2)c1)c1nccs1 (configuration not stated) | –
11 | – | CCC(O)(c1cccc(OCCCc2ccccc2)c1)c1nccs1 (configuration not stated) | –
7 | 0.3 | COC(c1cccc(OCc2ccc3ccccc3c2)c1)c1nccs1 (configuration not stated) | IC50 [3]: 6 µM
40 | 0.8 | CCC(OC)(c1cccc(OCc2ccc(F)c(F)c2)c1)c1nccs1 (configuration not stated) | –
~40 | – | CCC(OC)(c1ccc(OCc2ccc3ccccc3c2)cc1)c1nccs1 (configuration not stated) | –
6.3 | – | CCC(OC)(c1cccc(OCc2ccc3ccccc3c2)c1)c1cncs1 (configuration not stated) | –
4.8 | – | CCC(OC)(c1cccc(OCc2cccc3ccccc23)c1)c1nccs1 (configuration not stated) | –
> 40 | – | COC1CCc2ccc(OCc3ccc4ccccc4c3)cc21 (configuration not stated) | –
> 40 | – | c1ccc2cc(COc3ccc4c(c3)C(c3nccs3)CC4)ccc2c1 (configuration not stated) | –
– | – | Cc1cnc(C(O)c2cccc(OCc3ccc4ccccc4c3)c2)[nH]1 (configuration not stated) | IC50 [3]: > 30 µM
2.5 | – | CCC(O)(c1cccc(OCC#Cc2cccc(C)c2)c1)c1nccs1 (configuration not stated) | –
~40 | – | Cc1cnc(C(C)(O)c2cccc(OCc3ccc4ccccc4c3)c2)s1 (configuration not stated) | –
~40 | 0.82 | CCC(OC)(c1cccc(OCc2ccc3ccccc3c2)c1)c1nc(C)cs1 (configuration not stated) | –
0.8 | 0.006 | CCC(O)(c1cccc(OC/C=C/c2ccccc2)c1)c1nccs1 (configuration not stated) | –
0.5 | 0.005 | COC(C)(c1cccc(OCc2ccc3ccccc3c2)c1)c1nccs1 (configuration not stated) | IC50 [3]: 0.8 µM
> 40 | – | CCC(OC)(c1nccs1)c1ccccc1OCc1ccc2ccccc2c1 (configuration not stated) | –
– | – | CCCCCCCCCCOc1cccc(C(O)c2nc(C)c[nH]2)c1 (configuration not stated) | IC50 [3]: > 30 µM
1.1 | – | CCC(O)(c1cccc(OCc2ccc(Cl)c(Cl)c2)c1)c1nccs1 (configuration not stated) | –
40 | 1 | CC(C)C(O)(c1cccc(OCc2ccc3ccccc3c2)c1)c1nccs1 (configuration not stated) | –
1 | 0.03 | CCC(O)(c1cccc(OCC#Cc2ccccc2)c1)c1nccs1 (configuration not stated) | –
– | – | OC(c1cccc(OCc2ccc3ccccc3c2)c1)c1nccs1 (configuration not stated) | IC50 [3]: 30 µM
0.7 | 0.014 | COC1(c2nccs2)CCc2ccc(OCc3ccc4ccccc4c3)cc21 (racemic) | IC50 [4]: 0.8 µM
0.5 | < 0.03 | COC1(c2nccs2)CCc2ccc(OCc3ccc4ccccc4c3)cc21 (single isomer, unassigned; (+)) | IC50 [4]: 0.13 µM
> 40 | 1.5 | COC1(c2nccs2)CCc2ccc(OCc3ccc4ccccc4c3)cc21 (single isomer, unassigned; (-)) | IC50 [4]: > 20 µM
~40 | 2 | COC(C)(c1cccc(OCc2ccc3ccccc3c2)c1)c1nccs1 (stereo in doubt; 2o) | –
0.7 | 0.03 | COC(C)(c1cccc(OCc2ccc3ccccc3c2)c1)c1nccs1 (stereo in doubt; 2p) | –
– | – | CC(c1cc2ccccc2s1)N(O)C(N)=O (configuration not stated) [ZILEUTON] | IC50 [5]: 27 µM; ED50 [6]: 5 mg/kg; IC50 [7]: 25 µM; IC50 [8]: 2 µM; IC50 [9]: 1.2 µM; IC50 [10]: 25 µM; IC50 [11]: 2 µM
– | 0.008 | CCC(OC)(c1cccc(OCc2ccc3ccccc3c2)c1)c1nccs1 (configuration not stated) [ZM-211965] | IC50 [5]: > 50 µM; ED50 [6]: 10 mg/kg; IC50 [3]: 0.5 µM; IC50 [12]: > 100 µM; IC50 [8]: 0.5 µM; IC50 [9]: 0.008 µM; IC50 [10]: > 100 µM; IC50 [11]: 0.4 µM
